The source made the active and inactive calls.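 Rule for the calls, unless noted: active = fluorescence slope after compound addition differing from the mean of all screened samples at 99.7% confidence, in either direction; inactive = the rest.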
Experiments:
[1] = inhibitors of TNFa-induced NFkB p65 translocation, primary screen, imaging, HUVEC, MLSMR starter and 10KST1 sets (AID 438;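 active = inhibition above 20% together with a positive visual image hit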;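 note: compound added about 3h40 before a 20 min TNFalpha stimulation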;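 for inhibition: signal is the nuclear over cytoplasmic p65 intensity ratio per well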); settings: HUVEC TNFa-induced p65 nuclear translocation; cell count: measured here: nuclei count (cytotoxicity indicator), at 2.08 µM; inhibition: at 2 µM, stronger effect = higher value, 0% TNFa-plus-vehicle, 100% no-TNFa wells
[2] = inhibitors of E-selectin induction by TNFa, primary screen, imaging, HUVEC, immunofluorescence, MLSMR starter and 10KST1 sets (AID 487;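 active = visually confirmed hit in the image check and inhibition above 20%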;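 for inhibition: signal is fraction of cell area covered by stained E-selectin grains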;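 for nuclei count: 100% = median nuclei count of all wells on the same plate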); settings: HUVEC TNFalpha-induced E-selectin immunofluorescence imaging, at 2 µM; inhibition: stronger effect = higher value; nuclei count: measured here: cell number, toxicity
[3] = DUSP6 inhibitors restoring Erk phosphorylation by chemical complementation, primary imaging in DUSP6-transfected HeLa (AID 609;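 active = compounds giving at least 50% inhibition in the cell-based MKP-3 phosphatase rescue imaging test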;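 for inhibition: phospho-Erk level distribution per well compared with pooled transfected vehicle control wells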); settings: HeLa MKP-3 transfected, phospho-Erk imaging KS statistic, at 10 µM, cells stimulated with TPA for 15 min
[4] = target: Dual specificity protein phosphatase 6 (Homo sapiens) (UniProt Q16828); assay: as above; settings: HeLa MKP-3 transfected, phospho-Erk imaging KS statistic; at 10 µM; stronger effect = higher value; cells stimulated with TPA for 15 min
Sequence of Dual specificity protein phosphatase 6 (Homo sapiens) (Q16828 whole entry, looked up): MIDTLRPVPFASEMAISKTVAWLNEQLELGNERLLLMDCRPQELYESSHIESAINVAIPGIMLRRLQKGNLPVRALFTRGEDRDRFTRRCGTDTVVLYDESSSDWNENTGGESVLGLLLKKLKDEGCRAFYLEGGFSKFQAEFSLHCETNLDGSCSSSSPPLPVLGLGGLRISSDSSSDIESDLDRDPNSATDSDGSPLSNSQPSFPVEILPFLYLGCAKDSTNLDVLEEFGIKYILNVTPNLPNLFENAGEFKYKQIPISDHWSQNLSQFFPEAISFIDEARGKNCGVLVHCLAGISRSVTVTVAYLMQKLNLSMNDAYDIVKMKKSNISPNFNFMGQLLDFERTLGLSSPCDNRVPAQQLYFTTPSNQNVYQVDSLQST

[5] = target: Voltage-gated potassium channel subunit beta-2 (Rattus norvegicus) (UniProt P62483); assay: KvBeta enzyme negative modulators, primary screen, biochemical, NADPH fluorescence (AID 622;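 active = fluorescence slope higher than the sample average by over 3 SD, cut at about -0.22 in these data, passing the limit was not always enough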;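 note: slope of raw intensity against log time taken from 70 to 1610 s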); settings: recombinant KvBeta, 4-cyanobenzaldehyde reduction, at 10 µM, stronger effect = higher value
Sequence of Voltage-gated potassium channel subunit beta-2 (Rattus norvegicus) (P62483 whole entry, looked up): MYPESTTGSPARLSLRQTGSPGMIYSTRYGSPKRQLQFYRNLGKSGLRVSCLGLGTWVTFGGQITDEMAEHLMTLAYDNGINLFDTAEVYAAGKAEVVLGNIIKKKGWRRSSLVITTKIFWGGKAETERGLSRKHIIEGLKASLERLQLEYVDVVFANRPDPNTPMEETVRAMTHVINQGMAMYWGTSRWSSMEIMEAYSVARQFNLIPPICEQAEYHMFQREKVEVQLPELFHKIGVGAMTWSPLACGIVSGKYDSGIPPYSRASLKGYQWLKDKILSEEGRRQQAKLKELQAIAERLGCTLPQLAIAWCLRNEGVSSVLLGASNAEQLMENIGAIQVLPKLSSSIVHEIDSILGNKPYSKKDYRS

[6] = target: Voltage-gated potassium channel subunit beta-2 (Rattus norvegicus) (UniProt P62483); assay: KvBeta positive modulators, primary screen, biochemical, NADPH fluorescence (AID 623;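 active = NADPH fluorescence slope more negative than the mean of all samples by about 3 SD, 99.7% confidence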;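 note: fluorescence intensity change per second fitted from 20 to 320 s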); settings: Recombinant KvBeta, NADPH fluorescence decrease slope, 10 min; at 10 µM; stronger effect = lower value
[7] = target: Alpha-2C adrenergic receptor (Homo sapiens) (UniProt P18825); assay: modulators of alpha2C/GIRK thallium flux, primary screen, cell-based, HEK293 alpha2C/GIRK1/2 (AID 624); settings: thallium flux BTC fluorescence, at 10 µM, actives lie on both sides;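 note: slope of fluorescence ratio to pre-addition baseline per second over 15 to 24 s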
Sequence of Alpha-2C adrenergic receptor (Homo sapiens) (P18825 whole entry, looked up): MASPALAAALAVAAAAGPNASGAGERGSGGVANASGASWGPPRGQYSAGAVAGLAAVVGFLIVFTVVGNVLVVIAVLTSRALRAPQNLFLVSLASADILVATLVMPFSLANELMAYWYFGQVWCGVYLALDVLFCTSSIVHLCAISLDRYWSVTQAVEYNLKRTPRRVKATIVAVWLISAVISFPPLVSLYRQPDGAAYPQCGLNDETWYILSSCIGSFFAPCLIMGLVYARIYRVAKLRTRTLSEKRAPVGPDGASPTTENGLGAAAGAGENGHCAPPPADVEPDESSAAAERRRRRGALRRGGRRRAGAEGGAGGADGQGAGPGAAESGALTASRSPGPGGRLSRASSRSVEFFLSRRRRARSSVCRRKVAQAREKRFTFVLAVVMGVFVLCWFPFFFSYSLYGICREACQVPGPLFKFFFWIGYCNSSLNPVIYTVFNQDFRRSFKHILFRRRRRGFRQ

[8] = inhibitors of larval lipid processing in zebrafish, primary screen, whole organism, PED6 fluorescence, gall bladder and intestine (AID 686;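 active = a full or partial loss of lipid-probe fluorescence in the fish gall bladder, intestine or both, judged by eye; inactive = no fluorescence loss, or compound toxic to the fish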;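 note: larvae 5 to 7 days old with five fish per well; signal comes from phospholipase A2 cleavage of quenched PED6 carried via bile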); settings: Zebrafish larvae PED6 lipid processing, fluorescence scoring; screened at 20 µM (by protocol)
Summary of the method: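 Incubation: overnight exposure of larvae to compound plus PED6 / Test system: live zebrafish larvae aged 5-7 days, whole organism / Amount: 5 larvae per well / Read-out basis: visual per-well fluorescence inhibition score / Signal: visual fluorescence microscopy scoring of gall bladder, gut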

[9] = inhibitors of Chlamydomonas gravitaxis, primary screen, whole organism, Chlamydomonas reinhardtii, WT vs cilia-less mutant, absorbance, 96-well (AID 463189;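 active = inhibition at or above 50% relative to wild type and mutant plate controls; inactive = inhibition below 50%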;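 note: 0% = wild type cc124 cells in DMSO and 100% = ciliumless bld1 mutant cells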); settings: OD600 absorbance, 2 days, at 10 µM, stronger effect = higher value
[10] = measured here: cell density z-score
[11] = measured here: nuclear c-Myc green intensity z-score
[12] = measured here: nuclear pErk red intensity z-score, stronger effect = higher value

SMILES	cell count [1]	inhibition [1]	inhibition [2]	nuclei count [2] [%]	z-score [3, 10]	z-score [3, 11]	z-score [3, 12]	inhibition [4]	fluorescence slope [5]	NADPH fluorescence slope [6]	slope [7]	outcome [8]	inhibition [9]
CC1(C)Cc2c(C#N)c(NCCc3ccccc3)nc(-c3ccco3)c2CO1	585	-9.7% (inactive)	-33.8% (inactive)	184	0.597	-1.77	0.237	22.3% (inactive)	-0.122 (inactive)	5.1e-06 (inactive)	0.00499 (inactive)	inactive	34.4% (inactive)
Oc1ccc2ccccc2c1/C=N/n1cnnc1	538	-5.9% (inactive)	-57.1% (inactive)	217	0.969	0.692	-0.685	-2.91% (inactive)	-0.356 (inactive)	-1.6e-05 (inactive)	0.00487 (inactive)	inactive	-4.69% (inactive)
COC(=O)CNc1nc(-c2cccnc2)nc2ccccc12	543	-5.9% (inactive)	-23.5% (inactive)	156	-0.375	1.95	0.774	-11.9% (inactive)	-0.327 (inactive)	8.2e-06 (inactive)	0.0052 (inactive)	inactive	-0.905% (inactive)
CC(=O)c1cc2c(=O)c3ccccc3oc2nc1C	564	-7.4% (inactive)	19.7% (inactive)	151	0.231	1.31	-0.249	26.5% (inactive)	-0.525 (inactive)	-4.9e-05 (inactive)	0.00444 (inactive)	inactive	46.5% (inactive)
Cc1cccc(Nc2ncnc3ccccc23)c1	458	-5.2% (inactive)	-1% (inactive)	123	-0.619	0.167	-0.509	18.2% (inactive)	-0.519 (inactive)	-6.7e-05 (inactive)	0.00506 (inactive)	inactive	2.93% (inactive)
CC(C)c1cc(NCCCN2CCOCC2)n2c(nc3ccccc32)c1C#N	548	-21.3% (inactive)	-6.2% (inactive)	155	1.24	-0.267	-1.5	6.51% (inactive)	-0.342 (inactive)	-1.7e-06 (inactive)	0.00382 (inactive)	inactive	5.12% (inactive)
COc1cccc(CNc2ccc(Br)cn2)c1O	544	-3.4% (inactive)	-2.4% (inactive)	167	-0.809	-0.901	-0.106	3.5% (inactive)	-0.316 (inactive)	1.4e-05 (inactive)	0.00431 (inactive)	inactive	6.48% (inactive)
CCc1ccc2c(c1)C(C)=CC(C)(C)N2	622	-14.1% (inactive)	-3.3% (inactive)	176	-1.35	-0.276	0.835	-13.3% (inactive)	-0.431 (inactive)	-6.9e-05 (inactive)	0.00542 (inactive)	inactive	5.82% (inactive)
CCCCCc1ccc(-c2ccc(=O)[nH]n2)cc1	455	-1.5% (inactive)	-85% (inactive)	107	1.16	-0.256	-1.03	15.1% (inactive)	-0.516 (inactive)	-2.1e-05 (inactive)	0.00535 (inactive)	inactive	-28.2% (inactive)
CCN(CC)C(=O)CN(C#N)c1nc(NC(C)C)nc(NC(C)C)n1	594	5.2% (inactive)	-48.7% (inactive)	173	0.0403	2.22	-0.0328	5.65% (inactive)	-0.213 (inactive)	8.9e-06 (inactive)	0.00592 (inactive)	inactive	31.8% (inactive)
COc1ccccc1-c1nnc2sc(C3CCCCC3)nn12	531	-12.5% (inactive)	-318% (inactive)	161	-0.671	0.45	0.848	-0.674% (inactive)	-0.405 (inactive)	-0.000298 (inactive)	0.00423 (inactive)	active; no signal in intestine only	11.6% (inactive)
Cc1[nH]nc2cn[nH]c12	531	-7.3% (inactive)	-92.8% (inactive)	130	-0.515	1.09	1.21	-5.89% (inactive)	-0.526 (inactive)	-5.7e-05 (inactive)	0.00413 (inactive)	inactive	4.67% (inactive)
COc1ccccc1N1CCN(C2CCN(C(=O)c3cccs3)CC2)CC1	390	-7.8% (inactive)	-197% (inactive)	173	-0.252	0.0653	1.15	-5.89% (inactive)	-0.397 (inactive)	-3e-05 (inactive)	0.00342 (inactive)	inactive	22.3% (inactive)
Nc1nnc(CC2=CCCCC2)s1	579	-13.4% (inactive)	28.3% (inactive)	152	-0.93	0.818	-0.135	-9.66% (inactive)	-0.396 (inactive)	-3.4e-05 (inactive)	0.00749 (inactive)	inactive	8.68% (inactive)

— PubChem BioAssay
